Measured values from ChEMBL document CHEMBL4364291, “Benzylideneacetone Derivatives Inhibit Osteoclastogenesis and Activate Osteoblastogenesis Independently Based on Specific Structure-Activity Relationship” (J Med Chem, 2019).
pIC50: −log10 of the molar value. The source made the active and inactive calls. The calls are words filed in the database; no cut-off is given here.

Tests used:
[1] = Terminal half-life in ICR mouse at 2 mg/kg, iv measured up to 8 hrs by LC-MS/HPLC analysis; format: ADME, organism-based; conditions: in vivo, read-out: beta t1/2 (converted)
In short: (§1)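 Six-week-old male ICR mice (n = 3) were kept at 25 ± 2 °C on a 12 h light/dark cycle and dosed iv or po. Total plasma concentration (bound plus unbound) was plotted against time. Terminal T1/2 came from the elimination phase: a two-compartment fit for po dosing and a single-compartment fit for iv dosing.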

[2] = Terminal half-life in ICR mouse at 10 mg/kg, po administered via gavage measured up to 8 hrs by LC-MS/HPLC analysis; format: ADME, organism-based; conditions: in vivo, read-out: beta t1/2 (converted); in short: as §1
[3] = Terminal half-life in ICR mouse at 50 mg/kg, po administered via gavage measured up to 8 hrs by LC-MS/HPLC analysis; format: ADME, organism-based; conditions: in vivo, read-out: beta t1/2 (converted); in short: as §1
[4] = Cmax in ICR mouse at 10 mg/kg, po administered via gavage measured up to 8 hrs by LC-MS/HPLC analysis; format: ADME, organism-based; parameters: dose 10 mg/kg, route oral; conditions: in vivo
In short: (§2)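 Six-week-old male ICR mice, housed at 25 ± 2 °C, 60 ± 10% humidity, 12 h light/dark. Dosing was iv at 2 mg/kg or po at 10 and 50 mg/kg. Plasma concentrations were total, bound plus unbound. AUC∞ is from time zero to infinity. F = (AUCpo/AUCiv) × 100. Cmax and AUC∞ are mean ± SD of three mice.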

[5] = Cmax in ICR mouse at 50 mg/kg, po administered via gavage measured up to 8 hrs by LC-MS/HPLC analysis; format: ADME, organism-based; parameters: dose 50 mg/kg, route oral; conditions: in vivo; in short: as §2
[6] = AUC (0 to infinity) in ICR mouse at 2 mg/kg, iv measured up to 8 hrs by LC-MS/HPLC analysis; format: ADME, organism-based; parameters: dose 2 mg/kg, time infinity, route intravenous; conditions: in vivo; in short: as §2
[7] = AUC (0 to infinity) in ICR mouse at 10 mg/kg, po administered via gavage measured up to 8 hrs by LC-MS/HPLC analysis; format: ADME, organism-based; parameters: dose 10 mg/kg, route oral, time infinity; conditions: in vivo; in short: as §2
[8] = Inhibition of M-CSF/RANKL-induced osteoclast differentiation in C57BL/6 mouse bone marrow macrophage assessed as reduction in multinucleated TRAP+ cells incubated for 6 days with fresh media replacement on day 3 and measured on day 6 by TRAP staining-based microscopic analysis; format: functional, cell-based; conditions: C57BL/6, BMDM
In short: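 BMM came from femur and tibia marrow of 5–8-week-old male C57BL/6 mice and were purified over lymphocyte separation medium. Cells, 1 × 10^5 per well, were grown in α-MEM/10% FBS with M-CSF (60 ng/mL) and RANKL (150 ng/mL) for 6 d, medium changed day 3. Compound range was 0.01−100 μM. TRAP+ multinucleated cells were counted on day 6.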

[9] = AUC (0 to infinity) in ICR mouse at 50 mg/kg, po administered via gavage measured up to 8 hrs by LC-MS/HPLC analysis; format: ADME, organism-based; parameters: dose 50 mg/kg, time infinity, route oral; conditions: in vivo; in short: as §2
MC3T3-E1 [10] = assay: Osteo-blastogenic activity in mouse MC3T3-E1 cells assessed as stimulation of ALP activity at 10 uM supplemented with fresh medium every 3 to 4 days and measured after 14 days relative to control; format: functional
In short: (§3)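 MC3T3-E1 subclone 4 osteoblastic cells were grown in α-MEM at 37 °C under 5% CO2 with compound present during differentiation. ALP activity was read 14 d after induction and expressed as % of untreated cells. Values are mean ± SD of three independent experiments.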

MC3T3-E1 [11] = assay: Osteo-blastogenic activity in mouse MC3T3-E1 cells assessed as stimulation of ALP activity at 50 uM supplemented with fresh medium every 3 to 4 days and measured after 14 days relative to control; format: functional; in short: as §3
[12] = Oral bioavailability in ICR mouse at 10 mg/kg administered via gavage measured up to 8 hrs by LC-MS/HPLC analysis; format: ADME, organism-based; conditions: in vivo; in short: as §2
[13] = Oral bioavailability in ICR mouse at 50 mg/kg administered via gavage measured up to 8 hrs by LC-MS/HPLC analysis; format: ADME, organism-based; conditions: in vivo; in short: as §2
Mus musculus [14] = assay: Antiosteoporotic activity in ddY mouse model of OVX-induced osteoporosis assessed as increase in femur bone mineral density at 10 mg/kg, po administered once daily via gavage for 4 weeks by microcomputed tomographic analysis; format: functional, organism-based
In short: (§4)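 Female ddY mice were ovariectomized. Oral gavage began 1 week after surgery and ran once daily for 28 d. Vehicle was 300 μL PBS containing 0.5% (v/v) DMSO, also given to sham and OVX controls. Mice were then euthanized and femur and tibia fixed for CT imaging. Values are mean ± SD of four mice.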

Mus musculus [15] = assay: Antiosteoporotic activity in ddY mouse model of OVX-induced osteoporosis assessed as increase in ratio of bone volume/trabecular volume in femur bone at 10 mg/kg, po administered once daily via gavage for 4 weeks by microcomputed tomographic analysis; format: functional, organism-based; in short: as §4
Mus musculus [16] = assay: Antiosteoporotic activity in ddY mouse model of OVX-induced osteoporosis assessed as increase in cross-sectional thickness in femur bone at 10 mg/kg, po administered once daily via gavage for 4 weeks by microcomputed tomographic analysis; format: functional, organism-based; in short: as §4
Mus musculus [17] = assay: Antiosteoporotic activity in ddY mouse model of OVX-induced osteoporosis assessed as increase in trabecular number in femur bone at 10 mg/kg, po administered once daily via gavage for 4 weeks by microcomputed tomographic analysis; format: functional, organism-based; in short: as §4
Mus musculus [18] = assay: Antiosteoporotic activity in ddY mouse model of OVX-induced osteoporosis assessed as increase in trabecular thickness in femur bone at 10 mg/kg, po administered once daily via gavage for 4 weeks by microcomputed tomographic analysis; format: functional, organism-based; in short: as §4
Mus musculus [19] = assay: Antiosteoporotic activity in ddY mouse model of OVX-induced osteoporosis assessed as reduction in trabecular separation in femur bone at 10 mg/kg, po administered once daily via gavage for 4 weeks by microcomputed tomographic analysis; format: functional, organism-based; in short: as §4
Mus musculus [20] = assay: Antiosteoporotic activity in ddY mouse model of OVX-induced osteoporosis assessed as increase in new bone volume in femur bone at 10 mg/kg, po administered once daily via gavage for 4 weeks by microcomputed tomographic analysis; format: functional, organism-based; in short: as §4
[21] = Cytotoxicity against mouse RAW264.7 cells after 24 hrs by MTT assay; format: cell-based; conditions: read-out: LD50
In short: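 RAW264.7 macrophages (preosteoclast line) were kept in DMEM at 37 °C under 5% CO2 and tested without RANKL. MTT read-out of growth and survival, expressed as LD50.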

[22] = Toxicity in ddY mouse model of OVX-induced osteoporosis assessed as increase in body weight at 10 mg/kg, po administered once daily via gavage for 4 weeks measured 5 weeks post OVX-challenge; format: organism-based; conditions: in vivo, 840 h
In short: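 Dosing of ddY mice began one week after ovariectomy: compound in 300 μL of 0.5% (v/v) DMSO-containing PBS by gavage once daily for 28 d. OVX and sham controls received vehicle. Body weight was compared with sham control 5 weeks after OVX.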

BMDM = assay: Inhibition of RANKL-induced osteoclastogenesis in C57BL/6 mouse bone marrow macrophages assessed as reduction in NFATc1 expression at 0.5 uM measured over 5 days by Western blot analysis; format: functional, cell-based
In short: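 C57BL/6 BMM were grown with M-CSF plus RANKL over the course of osteoclastogenesis, treated at 0.5 or 10 μM. NF-κB and NFATc1 were followed by Western blot. The negative control was M-CSF only.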

Structure (SMILES) | half-life [1] [h] | half-life [2] [h] | half-life [3] [h] | Cmax [4] [nM] | Cmax [5] [nM] | AUC(0-inf) [6] [µM·h] | AUC(0-inf) [7] [µM·h] | pIC50 [8] | AUC(0-inf) [9] [µM·h] | Activity (MC3T3-E1 [10]) [%] | Activity (MC3T3-E1 [11]) [%] | bioavailability [12] [%] | bioavailability [13] [%] | Activity (Mus musculus [14]) | Activity (Mus musculus [15]) | Activity (Mus musculus [16]) | Activity (Mus musculus [17]) | Activity (Mus musculus [18]) | Activity (Mus musculus [19]) | Activity (Mus musculus [20]) | also measured
CC(=O)/C=C/c1ccc(O)c(O)c1 | 0.4 | 2.1 | 3.1 | 200 | 1100 | 0.039 | 0.14 | 5.11 | 0.66 | 120 | 280 | 66 | 76 | Active | Active | Active | Active | Active | Active | Active | CC50 at 24 h [21]: 500 µM; Activity [22]: Toxic
COc1ccc(/C=C/C(C)=O)cc1O | 1 | 1.2 | 2.2 | 160 | 880 | 0.1 | 0.14 | 6.96 | 0.72 | 100 | 180 | 26 | 29 | Active | Active | Active | Active | Active | Active | Active | inhibition (BMDM): Active; CC50 at 24 h [21]: > 5000 µM; Activity [22]: Toxic
